The text below walks through data of ChEMBL document CHEMBL2176911 (J Med Chem, 2012).

The structures appear in SMILES notation. Activity calls are given as the source filed them. The rule behind the calls is not given here. Some results are limits rather than exact numbers.

Experiment [1] has as its target Cyclin-dependent kinase 7/ cyclin H (Homo sapiens, UniProt P50613). Kind of experiment: Inhibition of human recombinant CDK7/cyclin H expressed in insect cell using YSPTSPSYSPTSPSYSPTSPSKKKK as substrate and [gamma33P]ATP after 30 mins by scintillation counting. Summed up: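 Panel of purified kinases (recombinant from several species plus native enzymes), each assayed radiometrically over a range of inhibitor concentrations; IC50 in μM calculated from the dose-response curves.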

The target in experiment [2] is Dual specificity tyrosine-phosphorylation-regulated kinase 1A (Rattus norvegicus) (UniProt Q63470). Kind of experiment: Inhibition of DYRK1A in CD Sprague-Dawley rat brain assessed as inhibition of human APP-induced neurodegeneration after 3 hrs by fluorescence microscopic analysis.
Experiment [3] concerns the target Dual specificity tyrosine-phosphorylation-regulated kinase 1A (Mus musculus) (UniProt Q61214). The experiment is described as follows: Inhibition of DYRK1A isolated from mouse HT22 cells. The class given is cell-free. The following applies: HT-22.
The subject of experiment [4] is HT-22. Kind of experiment: Inhibition of GSK3 isolated from mouse HT22 cells. The class given is cell-free.
The subject of experiment [5] is HT-22. Kind of experiment: Downregulation of GSK3 expression in mouse HT22 cells after 4 hrs by Western blot analysis. Type of experiment: functional, cell-based.
In experiment [6] the target is Casein kinase II subunit alpha' (Mus musculus) (UniProt O54833). Kind of experiment: Binding affinity to CK2 alpha' subunit in mouse brain homogenate by Western blot analysis. The class given is tissue-based. The gist of the method:
(§1)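 Bead pull-down from HT22 cell or mouse brain extracts, with ethanolamine beads lacking ligand as control. Specificity was tested by adding excess free inhibitor to the extracts before binding.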

Experiment [7] has as its target Protein VAC14 homolog (Mus musculus) (UniProt Q80WQ2). Kind of experiment: Binding affinity to VAC14 in mouse HT22 cell lysate by Western blot analysis. The class given is cell-free. Particulars: HT-22. The gist of the method: as §1
Experiment [8] concerns HT-22. The experiment is described as follows: Binding affinity to GSK3beta2 in mouse HT22 cell lysate by Western blot analysis. Type of experiment: cell-free. Summed up: as §1
For experiment [9], the target named is Casein kinase II subunit alpha (Mus musculus, UniProt Q60737). Kind of experiment: Binding affinity to CSNK2A1 in mouse brain homogenate after 3 hrs by competition affinity chromatographic analysis. The class given is tissue-based. The gist of the method: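 Mouse brain lysate applied to a KinAffinity matrix of mixed immobilized broad-spectrum kinase inhibitors at highest loading density, with increasing concentrations of free inhibitor added. […] Separate titrations of the immobilized ligands gave BC50 values.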

Experiment [10] has as its target Serine/threonine-protein kinase pim-3 (Homo sapiens) (UniProt Q86V86). Kind of experiment: Inhibition of human recombinant His6-tagged PIM3 expressed in Sf21 cells using RSRHSSYPAGT as substrate at 1 uM after 30 mins.
The target is the same in experiment [11]. The experiment is described as follows: Inhibition of human recombinant His6-tagged PIM3 expressed in Sf21 cells using RSRHSSYPAGT as substrate at 10 uM after 30 mins.
Experiment [12] addresses Dual specificity tyrosine-phosphorylation-regulated kinase 3 (Homo sapiens) (UniProt O43781). Kind of experiment: Inhibition of human recombinant GST-tagged DYRK3 expressed in Escherichia coli using KKISGRLSPIMTEQ as substrate at 1 uM after 30 mins.
The target in experiment [13] is T1, Dual specificity tyrosine-phosphorylation-regulated kinase 2 (Homo sapiens) (UniProt Q92630).
T1 sequence (whole entry): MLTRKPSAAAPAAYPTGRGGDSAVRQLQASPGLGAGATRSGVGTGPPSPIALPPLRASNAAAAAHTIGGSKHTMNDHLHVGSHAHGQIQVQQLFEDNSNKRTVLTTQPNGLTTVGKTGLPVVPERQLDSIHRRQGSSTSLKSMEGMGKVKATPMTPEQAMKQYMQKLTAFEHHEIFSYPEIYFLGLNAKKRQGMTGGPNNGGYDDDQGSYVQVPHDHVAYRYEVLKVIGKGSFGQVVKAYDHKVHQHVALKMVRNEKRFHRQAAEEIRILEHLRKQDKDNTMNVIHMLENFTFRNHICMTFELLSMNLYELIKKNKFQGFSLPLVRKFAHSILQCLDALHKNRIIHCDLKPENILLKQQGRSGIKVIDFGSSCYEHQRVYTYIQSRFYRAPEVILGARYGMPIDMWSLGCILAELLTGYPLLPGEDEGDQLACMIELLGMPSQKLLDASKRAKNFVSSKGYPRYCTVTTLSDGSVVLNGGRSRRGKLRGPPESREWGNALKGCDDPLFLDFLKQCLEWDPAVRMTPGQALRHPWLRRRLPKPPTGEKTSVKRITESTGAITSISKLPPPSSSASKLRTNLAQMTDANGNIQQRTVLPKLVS
Kind of experiment: Inhibition of human recombinant GST-tagged DYRK2 expressed in Escherichia coli using KKISGRLSPIMTEQ as substrate at 10 uM after 30 mins.

Experiment [14] concerns the target Dual specificity tyrosine-phosphorylation-regulated kinase 1A (Homo sapiens) (UniProt Q13627). The experiment is described as follows: Inhibition of human recombinant GST-tagged DYRK1A expressed in Escherichia coli using KKISGRLSPIMTEQ as substrate at 10 uM after 30 mins.
Experiment [15] concerns the target Glycogen synthase kinase-3 beta (Homo sapiens, UniProt P49841). The experiment is described as follows: Inhibition of human recombinant GSK3beta expressed in insect cells using YRRAAVPPSPSLSRHSSPHQ-phosphoS-EDEEE as substrate and [gamma33P]ATP after 30 mins by scintillation counting.

Protein VAC14 homolog (Mus musculus), sequence (Q80WQ2 whole entry): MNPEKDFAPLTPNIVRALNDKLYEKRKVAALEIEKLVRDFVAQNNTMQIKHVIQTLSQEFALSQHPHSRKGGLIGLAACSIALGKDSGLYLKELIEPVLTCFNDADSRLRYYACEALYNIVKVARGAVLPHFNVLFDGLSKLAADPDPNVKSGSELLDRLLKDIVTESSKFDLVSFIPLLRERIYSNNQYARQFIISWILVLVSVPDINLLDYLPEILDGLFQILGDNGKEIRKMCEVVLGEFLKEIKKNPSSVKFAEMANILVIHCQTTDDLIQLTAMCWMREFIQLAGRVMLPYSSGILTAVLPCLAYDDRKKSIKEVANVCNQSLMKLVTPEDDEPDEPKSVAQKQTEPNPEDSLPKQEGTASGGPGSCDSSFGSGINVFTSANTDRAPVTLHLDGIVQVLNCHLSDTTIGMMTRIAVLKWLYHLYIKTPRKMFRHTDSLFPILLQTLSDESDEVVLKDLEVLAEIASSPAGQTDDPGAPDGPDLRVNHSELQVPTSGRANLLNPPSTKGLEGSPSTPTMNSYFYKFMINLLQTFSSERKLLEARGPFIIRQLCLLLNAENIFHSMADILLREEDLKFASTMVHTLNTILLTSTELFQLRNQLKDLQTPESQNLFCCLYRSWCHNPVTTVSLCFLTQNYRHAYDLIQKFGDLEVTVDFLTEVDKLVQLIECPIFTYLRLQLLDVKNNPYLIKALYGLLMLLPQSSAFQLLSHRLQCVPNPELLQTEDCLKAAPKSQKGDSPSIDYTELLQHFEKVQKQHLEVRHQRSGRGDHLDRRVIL
Glycogen synthase kinase-3 beta, sequence (P49841 whole entry): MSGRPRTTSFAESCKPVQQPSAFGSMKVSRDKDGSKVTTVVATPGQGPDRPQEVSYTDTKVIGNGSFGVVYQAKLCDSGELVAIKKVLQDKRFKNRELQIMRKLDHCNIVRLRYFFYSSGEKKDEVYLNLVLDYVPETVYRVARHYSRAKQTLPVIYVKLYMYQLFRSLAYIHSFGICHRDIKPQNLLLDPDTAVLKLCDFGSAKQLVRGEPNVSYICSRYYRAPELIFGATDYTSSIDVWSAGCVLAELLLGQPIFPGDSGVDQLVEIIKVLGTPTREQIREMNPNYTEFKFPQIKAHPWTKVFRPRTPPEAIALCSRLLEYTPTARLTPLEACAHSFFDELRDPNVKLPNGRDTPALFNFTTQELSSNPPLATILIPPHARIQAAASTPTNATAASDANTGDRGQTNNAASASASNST
Cyclin-dependent kinase 7/ cyclin H, sequence (P51946 whole entry): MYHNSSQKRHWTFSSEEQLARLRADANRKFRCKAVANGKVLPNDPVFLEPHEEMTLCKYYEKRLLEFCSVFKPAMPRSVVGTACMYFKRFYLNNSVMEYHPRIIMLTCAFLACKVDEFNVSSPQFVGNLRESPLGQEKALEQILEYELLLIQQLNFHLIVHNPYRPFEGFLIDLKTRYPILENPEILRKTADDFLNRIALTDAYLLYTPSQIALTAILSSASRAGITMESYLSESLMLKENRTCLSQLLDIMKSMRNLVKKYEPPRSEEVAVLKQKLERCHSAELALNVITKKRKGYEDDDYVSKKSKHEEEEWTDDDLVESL
Cyclin-dependent kinase 7/ cyclin H, sequence (P50613 whole entry): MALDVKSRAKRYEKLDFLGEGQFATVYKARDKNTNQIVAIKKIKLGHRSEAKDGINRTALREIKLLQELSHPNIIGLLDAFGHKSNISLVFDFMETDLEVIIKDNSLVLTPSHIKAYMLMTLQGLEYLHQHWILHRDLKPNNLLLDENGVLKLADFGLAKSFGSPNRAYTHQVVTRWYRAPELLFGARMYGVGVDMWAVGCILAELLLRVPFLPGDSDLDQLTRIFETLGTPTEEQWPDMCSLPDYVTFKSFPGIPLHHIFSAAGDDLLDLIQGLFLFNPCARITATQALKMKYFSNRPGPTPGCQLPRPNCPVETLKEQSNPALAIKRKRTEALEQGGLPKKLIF
Casein kinase II subunit alpha, sequence (Q60737 whole entry): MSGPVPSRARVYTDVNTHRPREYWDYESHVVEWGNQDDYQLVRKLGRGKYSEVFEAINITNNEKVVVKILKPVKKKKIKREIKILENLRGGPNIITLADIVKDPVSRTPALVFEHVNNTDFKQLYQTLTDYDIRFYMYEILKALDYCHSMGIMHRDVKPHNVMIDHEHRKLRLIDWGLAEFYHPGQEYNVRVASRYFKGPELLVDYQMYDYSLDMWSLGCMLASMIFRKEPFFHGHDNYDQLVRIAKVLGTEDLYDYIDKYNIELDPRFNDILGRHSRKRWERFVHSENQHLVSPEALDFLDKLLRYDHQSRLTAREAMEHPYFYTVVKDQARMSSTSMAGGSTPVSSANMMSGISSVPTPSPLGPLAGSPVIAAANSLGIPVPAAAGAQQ
Dual specificity tyrosine-phosphorylation-regulated kinase 3 (Homo sapiens), sequence (O43781 whole entry): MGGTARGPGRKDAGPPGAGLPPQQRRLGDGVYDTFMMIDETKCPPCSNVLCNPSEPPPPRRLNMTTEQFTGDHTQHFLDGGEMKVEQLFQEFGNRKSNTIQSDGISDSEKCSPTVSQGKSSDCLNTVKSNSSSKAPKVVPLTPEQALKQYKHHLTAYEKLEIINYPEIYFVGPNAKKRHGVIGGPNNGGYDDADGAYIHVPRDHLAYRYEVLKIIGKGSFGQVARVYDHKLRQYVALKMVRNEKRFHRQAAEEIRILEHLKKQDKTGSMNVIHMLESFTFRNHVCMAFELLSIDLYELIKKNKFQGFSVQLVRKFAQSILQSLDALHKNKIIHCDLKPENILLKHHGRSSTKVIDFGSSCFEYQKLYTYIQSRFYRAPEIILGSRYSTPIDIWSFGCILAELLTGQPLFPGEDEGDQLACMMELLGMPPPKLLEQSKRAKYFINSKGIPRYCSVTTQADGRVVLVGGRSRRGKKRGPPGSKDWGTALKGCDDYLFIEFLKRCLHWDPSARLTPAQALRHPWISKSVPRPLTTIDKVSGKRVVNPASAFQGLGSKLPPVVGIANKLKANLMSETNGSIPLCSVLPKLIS
Casein kinase II subunit alpha' (Mus musculus), sequence (O54833 whole entry): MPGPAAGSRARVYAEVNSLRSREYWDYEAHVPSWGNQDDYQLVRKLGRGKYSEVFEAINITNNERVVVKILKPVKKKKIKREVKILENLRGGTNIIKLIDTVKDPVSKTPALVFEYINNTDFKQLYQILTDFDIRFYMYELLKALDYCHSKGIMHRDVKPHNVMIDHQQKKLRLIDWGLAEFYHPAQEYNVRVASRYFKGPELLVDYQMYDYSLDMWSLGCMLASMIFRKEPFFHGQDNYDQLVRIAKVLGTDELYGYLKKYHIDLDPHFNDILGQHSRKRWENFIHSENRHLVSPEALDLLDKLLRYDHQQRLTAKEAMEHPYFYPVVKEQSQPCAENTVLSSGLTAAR

For the molecule `O=C1NC(Nc2ccccc2)=N/C1=C\c1ccc2c(c1)OCO2`, the IC50 is greater than 10 µM in experiment [1] and 0.38 µM in experiment [15]. Moreover, the inhibition result in experiment [2] and in experiment [3] was “Dose-dependent effect” each time. Besides, the inhibition result in experiment [4] was “inactive”. Besides, in experiment [5], the result was inactive. The result in experiment [6], in experiment [7] and in [8] was Active. Besides, in experiment [9], the “Kd(free)” value turned out to be 0.326 µM. Also, the inhibition result in experiment [10], in [11], in experiment [12], in experiment [13] and in experiment [14] was “Active” throughout.
